MrgX1 ag: activates human MrgX1 receptor signaling; Q96LB2; MrgX1-HEK293 cells, Fluo-4 calcium fluorescence, agonist mode; active compounds read high; B-score at 10 µM; 310,000 tested, 0.44% active; AID 588627;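 active = calcium response B-score plate-corrected fluorescence ratio at least 3 library SD, with starting fluorescence B-score inside 5 SD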
Target sequence (Q96LB2 whole entry, looked up): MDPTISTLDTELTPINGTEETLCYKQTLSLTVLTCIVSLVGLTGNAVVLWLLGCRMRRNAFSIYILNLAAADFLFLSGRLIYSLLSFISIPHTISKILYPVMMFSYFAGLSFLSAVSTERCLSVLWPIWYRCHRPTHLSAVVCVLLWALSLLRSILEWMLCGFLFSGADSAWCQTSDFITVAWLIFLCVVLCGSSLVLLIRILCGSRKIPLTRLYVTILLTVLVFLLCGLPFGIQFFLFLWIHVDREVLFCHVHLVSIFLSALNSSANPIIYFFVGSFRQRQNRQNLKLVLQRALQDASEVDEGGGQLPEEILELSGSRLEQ
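Test system: HEK293 cells stably expressing human MrgX1 receptor; Input: fifteen thousand cells per well; Dosing: compound delivered in addition one of three; Schedule: overnight seeding, then 1 h dark dye loading; Technique: Fluo-4 NW calcium fluorescence; Measure: B-scored fluorescence response ratio; Controls: positive and negative controls per plate.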
MrgX1 allo act: human MrgX1 positive allosteric modulation, primary screen; MrgX1-HEK293, Fluo-4 calcium flux, FDSS; active compounds read high; B-score at 10 µM; Q96LB2; 310,000 tested, 0.63% active;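 active = plate-corrected calcium response at least 3 library SD above typical, normal starting fluorescence, not activating the receptor alone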;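 note: compound read alongside a low EC10 to EC30 dose of BAM8-22 agonist; peak minus trough fluorescence over baseline measured at the second addition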
MrgX1 antagonist: antagonists of human MrgX1 receptor; Q96LB2; MRGX1-HEK293 calcium flux, Fluo-4, BAM8-22 antagonism; active compounds read low; B-score at 10 µM; 310,000 tested, 1.3% active; AID 588676;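 active = calcium-response B-score plate-corrected more than 3 library SD below zero, starting fluorescence within 5 deviations, no agonist response on first addition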;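 note: peak minus trough fluorescence over baseline after final BAM8-22 challenge near maximal dose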
RGS4 act: RGS4 potentiation or activation. B-score at 10 µM. 310,000 tested, 0.92% active. HEK293 M3R/inducible RGS4, carbachol calcium flux Fluo4; active compounds read low;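 active = B-score of the integrated calcium signal more than 4 SD below the library mean, with starting fluorescence not abnormally high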;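 note: negative B-score means reduced calcium response which marks RGS4 activation or potentiation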
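Assay system: HEK293 FlpIn-TREx cells, stable M3R, doxycycline-inducible RGS4 / Probe or stimulus: carbachol, ECmax concentration / Times: overnight RGS4 induction, 30 min dye load 37 °C, 20 min compound RT / Signal: kinetic calcium fluorescence imaging with Fluo4-AM dye, 2 µM / Measure: Agonist-evoked peak-minus-minimum fluorescence over baseline, integrated ratio, B score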
RGS4 block: human RGS4 inhibition | HEK293 M3R/RGS4 inducible, Fluo-4 calcium flux; active compounds read high; triggered by carbachol at its EC20 | B-score at 10 µM | 310,000 tested, 0.45% active | AID 463165;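 active = B-score, a plate-corrected calcium signal, over three deviations above library mean, with baseline fluorescence within five deviations of library mean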;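 note: RGS4 expression induced by doxycycline in cells with stable M3 receptor; B-score is computed from the integrated fluorescence ratio over baseline after carbachol; higher B-score means a larger calcium signal and so more RGS4 inhibition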
Target sequence (P49798 whole entry, looked up): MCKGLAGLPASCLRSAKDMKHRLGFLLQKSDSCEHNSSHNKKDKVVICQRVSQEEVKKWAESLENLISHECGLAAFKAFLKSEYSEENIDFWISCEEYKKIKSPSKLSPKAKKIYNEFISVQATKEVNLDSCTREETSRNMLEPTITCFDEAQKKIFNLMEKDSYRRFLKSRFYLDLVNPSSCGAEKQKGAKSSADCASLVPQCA
Active calls of the source: *; i = inactive; . = no result shown. Shown are actives, neighbours in structure and some others; about 3.5% of the full set was active somewhere.

SMILES | MrgX1 ag | MrgX1 allo act | MrgX1 antagonist | RGS4 act | RGS4 block
O=C(CSc1nnc(Cc2ccc3c(c2)OCO3)n1C1CCCCC1)NC1CCCC1 | i | i | i | i | i
Cc1cc[n+](-c2[nH]c(=O)sc2/C=N/N=C(\[O-])c2ccncc2)cc1 | i | i | i | i | i
CC1=[N+](C)N(c2ccccc2)C(=O)C1N=Cc1c(Cl)cccc1Cl (configuration not stated) | 31* | i | i | i | i
COc1ccc(COC(=O)c2sc3nc4n(c(=O)c3c2C)CCC4)cc1 | i | i | i | i | i
CCN(CC)CCNC(=O)c1ccc(NC(=O)/C=C/c2ccc3ccccc3n2)cc1 | i | i | -8.5* | i | i
O=C(CCn1c(=S)oc2ccccc21)NC1CCCCCCC1 | i | i | i | i | i
O=C(Nc1nncs1)c1cc(S(=O)(=O)N2CCCCC2)ccc1Cl | i | i | i | i | i
Cc1cccc(NC(=O)c2cc(-c3ccc(C)c(C)c3O)n[nH]2)c1 | i | i | i | i | i
OC[C@H]1O[C@@H](n2cnc3c(NC4CCCC4)ncnc32)[C@H](O)[C@@H]1O | i | i | i | i | i
Cc1ccc(C(=O)NC(C)c2ccc(-n3ccnc3)cc2)o1 (configuration not stated) | i | i | i | i | i
Fc1ccc(C2c3[nH]c4ccccc4c3CCN2CCCn2cccn2)cc1 (configuration not stated) | i | i | i | i | i
Cc1cc(C(=O)NNc2ccccc2F)no1 | i | i | i | -7.7* | i
CCC1CCCCN1CCCNC(=O)c1cn(CC)c2ccc(S(=O)(=O)N3CCc4ccccc4C3)cc2c1=O (configuration not stated) | i | i | i | -9* | i
O=S(=O)(NCc1csc(-c2cccs2)n1)c1ccc(Cl)cc1 | i | i | i | i | i
Cc1ccc(/C=C/C2=Cc3c(sc(NC(=O)CSc4n[nH]c(N)n4)c3C#N)C(C)(C)C2)o1 | i | i | -5.4* | i | i
CCOCCn1c(CC)nc2ccccc21 | i | i | i | i | i
O=C(Nc1ccc(O)cc1)c1cccc(Oc2ccc([N+](=O)[O-])cc2)c1 | i | i | -5.9* | i | i
O=C1NCC(c2ccccc2)C1C(=O)N/N=C\c1ccc(-c2ccc(Cl)c(Cl)c2)o1 (configuration not stated) | i | i | i | i | 9*
Cc1ccc(C(=O)/C=C/c2ccc(Br)cc2)o1 | i | i | i | i | i
CCCCC(CC)CN=C(N)NC(N)=NCCCCCCN=C(N)NC(N)=NCC(CC)CCCC (configuration not stated) | 170* | i | i | . | .
COc1ccc(CCn2c(=N)c(S(=O)(=O)c3ccc(Cl)cc3)cc3c(=O)n4ccccc4nc32)cc1 | i | i | -5.5* | i | i
CC(C)CCNS(=O)(=O)c1cc2c3c(c1)CCN3C(=O)CC2 | i | i | i | i | i
Cc1ccccc1S(=O)(=O)Oc1ccc2ccc(O)cc2c1 | i | i | i | -8.9* | i
COc1ccc(Nc2ncnc3c2c(C)c(C)n3CCO)cc1 | i | i | i | i | i
CCOC(=O)c1sc(=S)n(-c2ccccc2Cl)c1SC | i | 10* | i | -8.8* | i
SMILES | MrgX1 ag | MrgX1 allo act | MrgX1 antagonist | RGS4 act | RGS4 block
COc1ccccc1C1C=C(c2ccc(C)cc2)Nc2nnnn21 (configuration not stated) | i | i | i | i | i
Cc1nc(C2CCC3C4CCC5=CC(=O)CC[C@]5(C)C4CC[C@]23C)cs1 (some centres not stated) | i | i | i | -10* | i
COc1ccc(N(C(=O)CNC(=O)c2cccs2)C(C(=O)NC2CCCC2)c2ccncc2)cc1 (configuration not stated) | i | i | i | i | i
CN(C)c1ccc2nc3ccc(=[N+](C)C)cc-3sc2c1 | i | i | i | -7.5* | i
Nc1nonc1C(=O)NCCNCc1cc(Br)ccc1OCc1ccccc1F | i | i | i | i | i
Cn1nnc2cc(C(=O)Nc3ccccc3F)ccc21 | i | i | i | i | i
N#CC1=C(N)SC(N)=C(C#N)C1CCC1CCCCC1 | i | i | -8.8* | i | i
O=C(OCC(=O)N1CCc2ccccc21)c1nc(Cl)ccc1Cl | i | i | i | i | i
C[C@H]1c2cccc(O)c2C(O)=C2C(=O)[C@]3(O)C(O)=C(C(N)=O)C(=O)[C@@H](N(C)C)C3[C@@H](O)C21 (some centres not stated) | i | i | -6.8* | i | i
Cc1cc(C)c2sc(N(CCCN(C)C)C(=O)c3ccc(S(=O)(=O)N(C)C4CCCCC4)cc3)nc2c1 | i | i | i | -8* | i
CCCCCC[N+](C)(C)CC/C=C1/c2ccccc2Sc2ccc(Cl)cc21 | i | i | i | -9.5* | i
COc1ccc(/C=N\NC(=O)c2cc3c(ccc4ccccc43)o2)cc1O | i | i | i | -7.2* | i
Cc1cccn2cc(-c3c[nH]c4ccccc34)nc12 | i | i | i | i | i
CC1(c2ccccc2)NC(=O)N(CC(=O)Nc2ccc3c(c2)OCO3)C1=O (configuration not stated) | i | i | i | i | i
CC(=O)Nc1ccc(OCCOc2ccc(/C=C3\C(=N)N4N=C(C(C)C)SC4=NC3=O)cc2)cc1 | 32* | i | i | i | i
CCCCCCc1cc2cc(-c3nnc(-c4cc(OC)c(OC)c(OC)c4)o3)c(=O)oc2cc1O | 80* | i | i | i | i
CC(C)C[C@@H](COc1ccccc1)N1CCN(CCc2ccccc2)CCC1=O | i | 11* | i | i | i
Cc1cc(=O)oc2cc3oc(=O)cc(C)c3cc12 | i | i | i | i | i
CCCCn1c(SCc2cccc([N+](=O)[O-])c2)nc2ccsc2c1=O | i | i | i | -8.1* | i
CCOc1ccc(CCNC(=O)c2cccc(S(=O)(=O)N3CC(C)OC(C)C3)c2)cc1OCC (configuration not stated) | i | i | -6.5* | i | i
